Results published in ChEMBL document CHEMBL3616378 (J Med Chem, 2015).

Columns and labels:
Rattus norvegicus [1] = experiment: Toxicity in Sprague-Dawley rat assessed as impairment of neuromuscular coordination at 10 mg/kg, ip after 1 hr by rotarod test; format: organism-based; conditions: in vivo
[2] = Metabolic stability of the compound in human hepatocytes assessed as loss of compound at 2 uM; format: ADME, cell-based, Hepatocyte; conditions: read-out: Drug degradation
Outline: (§1)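 Hepatocytes from mouse, rat, dog and human; compound tested at 2 µM; percent loss of parent compound measured.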

[3] = target: Metabotropic glutamate receptor 1 (Homo sapiens, UniProt Q13255); experiment: Antagonist activity at human recombinant mGlu1 receptor expressed in AV12 cells assessed as inhibition of glutamate-stimulated Ca2+ mobilization after 1 hr by FLIPR assay; format: functional, cell-based
[4] = target: Metabotropic glutamate receptor 8 (Homo sapiens, UniProt O00222); experiment: Antagonist activity at human recombinant mGlu8 receptor expressed in AV12 cells assessed as inhibition of glutamate-stimulated Ca2+ mobilization after 1 hr by FLIPR assay; format: functional, cell-based
Rattus norvegicus [5] = experiment: Toxicity in Sprague-Dawley rat assessed as impairment of neuromuscular coordination at 10 mg/kg, ip after 2 to 3 hrs by rotarod test; format: organism-based; conditions: in vivo
[6] = Drug level in Sprague-Dawley rat cerebrospinal fluid at 10 mg/kg, ip after 4 hrs; format: ADME, organism-based; conditions: read-out: Drug uptake
Outline: (§2)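 Male Sprague–Dawley rats received single ip doses of 1, 3 or 10 mg/kg. Cerebrospinal fluid and plasma levels were determined at 0.5, 1 and 4 h. Mean csf concentration (nM ± SEM) is reported.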

[7] = target: Metabotropic glutamate receptor 2 (Homo sapiens, UniProt Q14416, E273D/L300Q); experiment: Agonist activity at human recombinant mGlu2 receptor E273D and L300Q mutant expressed in AV12 cells assessed as stimulation of Ca2+ mobilization after 1 hr by FLIPR assay; format: functional, cell-based
[8] = Volume of distribution at steady state in Sprague-Dawley rat at 1 mg/kg, iv; format: ADME, organism-based; conditions: in vivo, read-out: Vdss
Outline: (§3)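 Compound dissolved in water, pH adjusted to 7–7.5 with NaOH; single dose to fasted male Sprague–Dawley rats (~250 g) by oral gavage, intravenous or intraperitoneal route. Serial blood (11–12 samples per rat) from jugular vein catheter into EDTA tubes, centrifuged, frozen; 25 µL plasma mixed with methanol:water (1:1) containing analogue internal standard.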

[9] = Drug level in Sprague-Dawley rat cerebrospinal fluid at 1 mg/kg, ip after 4 hrs; format: ADME, organism-based; conditions: read-out: Drug uptake; outline: as §2
[10] = Half life in Sprague-Dawley rat at 1 mg/kg, iv; format: ADME, organism-based; conditions: in vivo
Outline: (§4)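 Fasted male Sprague–Dawley rats (~250 g) received a single dose of compound dissolved in water and adjusted to pH 7–7.5 with NaOH, given iv, by oral gavage or ip. Serial blood samples (11–12 per rat) were drawn from a jugular vein catheter into EDTA and kept frozen. Plasma was mixed with methanol:water (1:1) containing an analogue internal standard for analysis. Mean plasma parameters are reported.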

[11] = Solubility of the compound in DMSO at 20 uM; format: physicochemical
[12] = target: T1, Metabotropic glutamate receptor 2 (Homo sapiens, UniProt Q14416); experiment: Agonist activity at human recombinant mGlu2 receptor expressed in AV12 cells assessed as stimulation of Ca2+ mobilization after 1 hr by FLIPR assay; format: functional, cell-based
[13] = Clearance in Sprague-Dawley rat at 1 mg/kg, iv; format: ADME, organism-based; conditions: in vivo; outline: as §4
[14] = target: T1, Metabotropic glutamate receptor 2; experiment: Agonist activity at human recombinant mGlu2 receptor expressed in AV12 cells assessed as inhibition of forskolin-stimulated cAMP production after 20 min by fluorescence assay
[15] = target: T2, Metabotropic glutamate receptor 7 (Homo sapiens, UniProt Q14831); experiment: Antagonist activity at human recombinant mGlu7 receptor expressed in AV12 cells assessed as inhibition of glutamate-stimulated Ca2+ mobilization after 1 hr by FLIPR assay; format: functional, cell-based
[16] = target: Metabotropic glutamate receptor 5 (Homo sapiens, UniProt P41594); experiment: Antagonist activity at human recombinant mGlu5 receptor expressed in AV12 cells assessed as inhibition of glutamate-stimulated Ca2+ mobilization after 1 hr by FLIPR assay; format: functional, cell-based
[17] = Metabolic stability of the compound in mouse hepatocytes assessed as loss of compound at 2 uM; format: ADME, cell-based, Hepatocyte; conditions: read-out: Drug degradation; outline: as §1
[18] = AUC (0 to 24 hrs) in Sprague-Dawley rat at 10 mg/kg, ip; format: ADME, organism-based; parameters: dose 10 mg/kg, time < 24 hr, route intraperitoneal; conditions: in vivo; outline: as §4
[19] = Drug level in Sprague-Dawley rat cerebrospinal fluid at 1 mg/kg, ip after 0.5 hrs; format: ADME, organism-based; conditions: read-out: Drug uptake; outline: as §2
[20] = Tmax in Sprague-Dawley rat at 10 mg/kg, ip; format: ADME, organism-based; conditions: in vivo; outline: as §3
[21] = Tmax in Sprague-Dawley rat at 5 mg/kg, po; format: ADME, organism-based; conditions: in vivo; outline: as §3
[22] = Oral bioavailability in Sprague-Dawley rat at 5 mg/kg; format: ADME, organism-based; conditions: in vivo; outline: as §3
[23] = target: T2, Metabotropic glutamate receptor 7; experiment: Agonist activity at human recombinant mGlu7 receptor expressed in AV12 cells assessed as stimulation of Ca2+ mobilization after 1 hr by FLIPR assay; format: functional, cell-based
CYP2C9 = CYP2C9 (Homo sapiens, UniProt P11712); experiment: Inhibition of human CYP2C9 at 10 uM; format: ADME
Outline: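 Inhibition of human CYP isoforms was measured with the compound tested at 10 µM.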

[24] = Drug level in Sprague-Dawley rat cerebrospinal fluid at 3 mg/kg, ip after 4 hrs; format: ADME, organism-based; conditions: read-out: Drug uptake; outline: as §2
[25] = Drug level in Sprague-Dawley rat cerebrospinal fluid at 3 mg/kg, ip after 0.5 hrs; format: ADME, organism-based; conditions: read-out: Drug uptake; outline: as §2
[26] = Drug level in Sprague-Dawley rat cerebrospinal fluid at 10 mg/kg, ip after 0.5 hrs; format: ADME, organism-based; conditions: read-out: Drug uptake; outline: as §2
[27] = target: Metabotropic glutamate receptor 4 (Homo sapiens, UniProt Q14833); experiment: Antagonist activity at human recombinant mGlu4 receptor expressed in AV12 cells assessed as inhibition of glutamate-stimulated Ca2+ mobilization after 1 hr by FLIPR assay; format: functional, cell-based
[28] = Drug level in Sprague-Dawley rat cerebrospinal fluid at 10 mg/kg, ip after 1 hr; format: ADME, organism-based; conditions: read-out: Drug uptake; outline: as §2
[29] = target: T1, Metabotropic glutamate receptor 2; experiment: Agonist activity at wild type human recombinant mGlu2 receptor expressed in AV12 cells assessed as stimulation of Ca2+ mobilization after 1 hr by FLIPR assay; format: functional, cell-based
[30] = Tmax in Sprague-Dawley rat at 1 mg/kg, ip; format: ADME, organism-based; conditions: in vivo; outline: as §3
[31] = target: Metabotropic glutamate receptor 3 (Homo sapiens, UniProt Q14832); experiment: Agonist activity at wild type human recombinant mGlu3 receptor expressed in AV12 cells assessed as stimulation of Ca2+ mobilization after 1 hr by FLIPR assay; format: functional, cell-based
[32] = Bioavailability in Sprague-Dawley rat at 10 mg/kg, ip; format: ADME, organism-based; conditions: in vivo; outline: as §4
[33] = Half life in Sprague-Dawley rat at 5 mg/kg, po; format: ADME, organism-based; conditions: in vivo; outline: as §4
[34] = Cmax in Sprague-Dawley rat at 5 mg/kg, po; format: ADME, organism-based; parameters: dose 5 mg/kg, route oral; conditions: in vivo; outline: as §4
[35] = target: Metabotropic glutamate receptor 3 (Homo sapiens, UniProt Q14832, D279E); experiment: Agonist activity at human recombinant mGlu3 receptor D279E mutant expressed in AV12 cells assessed as stimulation of Ca2+ mobilization after 1 hr by FLIPR assay; format: functional, cell-based
[36] = target: Metabotropic glutamate receptor 2 (Homo sapiens, UniProt Q14416, E273D); experiment: Agonist activity at human recombinant mGlu2 receptor E273D mutant expressed in AV12 cells assessed as stimulation of Ca2+ mobilization after 1 hr by FLIPR assay; format: functional, cell-based
[37] = Cmax in Sprague-Dawley rat at 3 mg/kg, ip; format: ADME, organism-based; parameters: dose 3 mg/kg, route intraperitoneal; conditions: in vivo; outline: as §4

T1 sequence (Q14416 whole entry): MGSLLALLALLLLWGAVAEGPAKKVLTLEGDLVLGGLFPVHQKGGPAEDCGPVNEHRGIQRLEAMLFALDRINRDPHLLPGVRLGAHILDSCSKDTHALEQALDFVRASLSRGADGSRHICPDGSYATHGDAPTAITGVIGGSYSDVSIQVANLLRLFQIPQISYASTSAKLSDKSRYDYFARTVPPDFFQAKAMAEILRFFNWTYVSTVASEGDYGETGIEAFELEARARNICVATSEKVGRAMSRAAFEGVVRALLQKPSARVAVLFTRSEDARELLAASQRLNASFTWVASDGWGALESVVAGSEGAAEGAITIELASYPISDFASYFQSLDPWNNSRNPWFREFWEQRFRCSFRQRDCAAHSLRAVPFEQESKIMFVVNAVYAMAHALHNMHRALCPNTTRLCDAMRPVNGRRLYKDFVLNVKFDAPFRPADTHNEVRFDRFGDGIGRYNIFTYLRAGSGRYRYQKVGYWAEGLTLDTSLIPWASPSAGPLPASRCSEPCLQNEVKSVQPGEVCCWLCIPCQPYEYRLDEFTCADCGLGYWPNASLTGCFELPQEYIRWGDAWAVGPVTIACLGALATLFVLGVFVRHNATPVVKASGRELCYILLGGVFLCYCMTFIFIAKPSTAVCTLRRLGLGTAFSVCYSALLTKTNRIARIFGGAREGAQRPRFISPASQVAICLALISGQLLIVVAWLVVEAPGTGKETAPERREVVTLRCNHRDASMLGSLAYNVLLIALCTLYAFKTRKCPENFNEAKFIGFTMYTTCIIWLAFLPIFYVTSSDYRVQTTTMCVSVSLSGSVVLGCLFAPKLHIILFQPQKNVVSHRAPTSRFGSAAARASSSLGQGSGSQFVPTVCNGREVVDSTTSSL
T2 sequence (Q14831 whole entry): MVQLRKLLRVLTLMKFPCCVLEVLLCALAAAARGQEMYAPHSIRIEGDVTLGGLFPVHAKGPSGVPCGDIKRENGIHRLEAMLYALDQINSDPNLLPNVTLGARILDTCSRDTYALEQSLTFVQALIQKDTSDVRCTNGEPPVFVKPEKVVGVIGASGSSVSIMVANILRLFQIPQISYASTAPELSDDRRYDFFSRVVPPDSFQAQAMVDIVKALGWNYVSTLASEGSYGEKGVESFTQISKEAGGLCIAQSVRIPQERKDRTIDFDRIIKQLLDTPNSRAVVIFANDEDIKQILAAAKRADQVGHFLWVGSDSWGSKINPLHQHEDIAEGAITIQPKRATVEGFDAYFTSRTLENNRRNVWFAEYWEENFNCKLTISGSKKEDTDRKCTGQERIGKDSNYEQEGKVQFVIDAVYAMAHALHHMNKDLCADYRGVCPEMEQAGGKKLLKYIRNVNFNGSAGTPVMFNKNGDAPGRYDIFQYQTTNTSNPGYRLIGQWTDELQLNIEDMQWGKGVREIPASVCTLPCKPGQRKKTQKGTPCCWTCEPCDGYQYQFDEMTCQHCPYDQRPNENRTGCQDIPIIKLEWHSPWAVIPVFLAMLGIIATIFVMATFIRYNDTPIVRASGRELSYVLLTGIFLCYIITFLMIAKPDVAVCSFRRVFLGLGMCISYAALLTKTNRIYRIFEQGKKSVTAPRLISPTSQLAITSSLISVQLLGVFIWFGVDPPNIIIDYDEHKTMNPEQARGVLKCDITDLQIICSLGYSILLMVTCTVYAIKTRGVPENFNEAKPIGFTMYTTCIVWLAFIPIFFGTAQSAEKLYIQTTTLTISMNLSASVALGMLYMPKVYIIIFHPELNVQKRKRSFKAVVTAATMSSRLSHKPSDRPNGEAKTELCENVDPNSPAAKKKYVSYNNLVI
Metabotropic glutamate receptor 5, sequence (P41594 whole entry): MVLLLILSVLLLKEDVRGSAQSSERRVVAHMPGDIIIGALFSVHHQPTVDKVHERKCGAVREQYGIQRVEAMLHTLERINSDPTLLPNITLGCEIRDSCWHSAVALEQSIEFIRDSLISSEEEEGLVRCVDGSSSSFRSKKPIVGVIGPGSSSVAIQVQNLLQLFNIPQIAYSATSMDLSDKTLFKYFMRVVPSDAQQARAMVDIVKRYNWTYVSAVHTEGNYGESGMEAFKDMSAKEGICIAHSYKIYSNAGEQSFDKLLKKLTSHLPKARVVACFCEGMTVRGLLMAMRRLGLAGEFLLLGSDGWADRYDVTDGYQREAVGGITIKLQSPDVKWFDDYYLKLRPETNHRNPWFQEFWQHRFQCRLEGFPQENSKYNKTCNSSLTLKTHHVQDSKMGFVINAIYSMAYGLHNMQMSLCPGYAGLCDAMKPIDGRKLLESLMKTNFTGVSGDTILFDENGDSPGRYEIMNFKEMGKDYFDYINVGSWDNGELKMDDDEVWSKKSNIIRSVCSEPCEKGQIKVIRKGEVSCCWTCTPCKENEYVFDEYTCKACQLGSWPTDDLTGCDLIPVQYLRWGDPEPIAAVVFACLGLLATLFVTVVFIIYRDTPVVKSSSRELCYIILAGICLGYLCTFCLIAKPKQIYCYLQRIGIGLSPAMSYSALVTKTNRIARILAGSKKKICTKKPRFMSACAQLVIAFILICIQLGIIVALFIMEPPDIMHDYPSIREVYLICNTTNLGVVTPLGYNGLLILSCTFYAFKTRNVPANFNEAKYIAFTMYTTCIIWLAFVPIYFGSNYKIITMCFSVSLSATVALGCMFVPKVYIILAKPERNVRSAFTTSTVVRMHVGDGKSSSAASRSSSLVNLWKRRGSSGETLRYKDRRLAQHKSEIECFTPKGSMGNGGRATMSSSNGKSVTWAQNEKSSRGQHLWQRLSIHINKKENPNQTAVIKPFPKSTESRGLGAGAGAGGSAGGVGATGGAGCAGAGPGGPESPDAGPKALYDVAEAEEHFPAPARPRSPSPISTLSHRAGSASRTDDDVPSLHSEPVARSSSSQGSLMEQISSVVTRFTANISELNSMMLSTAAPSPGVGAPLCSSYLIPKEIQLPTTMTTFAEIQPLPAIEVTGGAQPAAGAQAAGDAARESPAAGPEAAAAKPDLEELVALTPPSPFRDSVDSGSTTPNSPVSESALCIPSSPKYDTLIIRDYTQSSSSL
Metabotropic glutamate receptor 8, sequence (O00222 whole entry): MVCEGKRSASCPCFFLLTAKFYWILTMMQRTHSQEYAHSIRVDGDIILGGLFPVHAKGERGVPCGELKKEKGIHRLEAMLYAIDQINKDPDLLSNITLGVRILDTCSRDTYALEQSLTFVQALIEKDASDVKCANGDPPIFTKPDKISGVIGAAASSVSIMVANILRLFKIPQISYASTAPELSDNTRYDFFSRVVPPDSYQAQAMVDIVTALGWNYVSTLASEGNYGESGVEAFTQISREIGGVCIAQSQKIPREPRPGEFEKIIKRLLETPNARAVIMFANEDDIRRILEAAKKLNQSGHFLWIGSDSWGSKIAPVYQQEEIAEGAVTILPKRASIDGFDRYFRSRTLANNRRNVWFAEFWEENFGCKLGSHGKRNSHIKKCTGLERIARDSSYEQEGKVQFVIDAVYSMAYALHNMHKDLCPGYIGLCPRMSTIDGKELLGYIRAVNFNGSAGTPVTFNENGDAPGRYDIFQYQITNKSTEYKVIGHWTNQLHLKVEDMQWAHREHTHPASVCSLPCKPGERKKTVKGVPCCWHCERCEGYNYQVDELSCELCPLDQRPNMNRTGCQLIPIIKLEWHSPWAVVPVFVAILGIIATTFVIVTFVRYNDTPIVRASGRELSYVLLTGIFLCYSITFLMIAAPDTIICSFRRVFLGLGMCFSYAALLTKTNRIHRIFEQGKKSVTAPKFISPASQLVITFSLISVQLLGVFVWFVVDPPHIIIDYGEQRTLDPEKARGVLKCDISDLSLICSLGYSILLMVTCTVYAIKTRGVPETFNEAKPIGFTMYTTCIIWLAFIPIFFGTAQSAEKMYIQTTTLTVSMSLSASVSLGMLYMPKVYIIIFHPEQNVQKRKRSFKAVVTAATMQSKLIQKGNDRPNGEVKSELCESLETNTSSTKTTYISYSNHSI
CYP2C9, sequence (P11712 whole entry, canonical isoform): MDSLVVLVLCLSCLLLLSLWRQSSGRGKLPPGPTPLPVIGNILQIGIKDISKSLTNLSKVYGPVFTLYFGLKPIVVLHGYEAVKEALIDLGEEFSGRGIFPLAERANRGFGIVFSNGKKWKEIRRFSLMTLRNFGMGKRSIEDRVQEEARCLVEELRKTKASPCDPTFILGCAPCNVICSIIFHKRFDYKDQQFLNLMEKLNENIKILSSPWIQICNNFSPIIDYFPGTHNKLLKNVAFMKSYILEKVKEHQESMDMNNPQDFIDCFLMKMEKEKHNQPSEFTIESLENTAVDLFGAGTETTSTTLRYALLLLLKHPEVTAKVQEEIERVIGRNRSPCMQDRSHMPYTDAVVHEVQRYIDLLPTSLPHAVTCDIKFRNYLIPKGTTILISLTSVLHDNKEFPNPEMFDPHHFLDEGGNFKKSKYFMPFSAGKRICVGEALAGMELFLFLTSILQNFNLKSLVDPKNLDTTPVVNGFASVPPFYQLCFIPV

## N[C@@]1(C(=O)O)C[C@@H](Sc2nc[nH]n2)[C@H]2[C@H](C(=O)O)[C@H]21
Rattus norvegicus [1]
  Activity: Toxic
[2]
  metabolised at 2 µM: < 10%
[3]
  IC50: > 12500 nM
[4]
  IC50: > 12500 nM
Rattus norvegicus [5]
  Activity: Non-toxic
[6]
  concentration at 4 h: 86.7 nM
[7]
  EC50: 48.2 nM
[8]
  Vd: 1.01 L/kg
[9]
  concentration at 4 h: 9.7 nM
[10]
  half-life: 198 min
[11]
  solubility at 20 µM: > 10 mM
[12]
  EC50: 21.1 nM
[13]
  clearance: 12.3 mL/min/kg
[14]
  EC50: 5.6 nM
[15]
  IC50: > 12500 nM
[16]
  IC50: > 12500 nM
[17]
  metabolised at 2 µM: < 10%
[18]
  AUC(0-t) at 24 h: 43.1 µM·h
[19]
  concentration at 0.5 h: 48.8 nM
[20]
  Tmax: 30 min
[21]
  Tmax: 30 min
[22]
  bioavailability: 4%
[23]
  EC50: > 25000 nM
CYP2C9
  inhibition at 10 µM: < 10%
[24]
  concentration at 4 h: 27.5 nM
[25]
  concentration at 0.5 h: 97.3 nM
[26]
  concentration at 0.5 h: 235 nM
[27]
  IC50: > 12500 nM
[28]
  concentration at 1 h: 272 nM
[29]
  EC50: 20.1 nM
[30]
  Tmax: 24 min
[31]
  EC50: 5680 nM
[32]
  bioavailability: 88%
[33]
  half-life: 222 min
[34]
  Cmax: 220 nM
[35]
  EC50: 2180 nM
[36]
  EC50: 46.3 nM
[37]
  Cmax: 8050 nM
